Compounds with a hit are over-represented: about 2.3% of the library has one in this group of screens.
Rpn11 inh = blocks the human proteasome subunit Rpn11. O00487. AID 588493. hit rate 0.59% among 360,000. inhibition, % at 20 µM. human 26S proteasome, Ub4-pepOG fluorescence polarization; 20S core pre-blocked with epoxomicin;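 active = inhibition at 20 µM, scaled to each plate's controls, above about 33%, limit read from the data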
SUMO1-SIM PPI = SUMO1-SIM interaction modulation; inhibition, % at 20 µM; AID 602429; SUMO1 binding to a labelled peptide, TR-FRET, 1 h; hit rate 0.33% among 360,000; in the data active = inhibition above about 37%
Target sequence (P63165 whole entry, looked up): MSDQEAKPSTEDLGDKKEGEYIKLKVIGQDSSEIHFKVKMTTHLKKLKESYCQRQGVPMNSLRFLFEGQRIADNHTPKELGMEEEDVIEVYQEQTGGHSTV
Scp1 inh = inhibitors of human Scp-1 phosphatase | Q9GZU7 | Recombinant Scp1, phosphopeptide, malachite green phosphate absorbance | inhibition, % at 20 µM | hit rate 0.88% among 340,000 | AID 493091;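 active = inhibition above about 50% at 20 µM, limit read from the data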;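 also: plate controls were DMSO wells with enzyme for no effect and wells lacking enzyme for full effect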
Target sequence (Q9GZU7 76-261 limits assumed): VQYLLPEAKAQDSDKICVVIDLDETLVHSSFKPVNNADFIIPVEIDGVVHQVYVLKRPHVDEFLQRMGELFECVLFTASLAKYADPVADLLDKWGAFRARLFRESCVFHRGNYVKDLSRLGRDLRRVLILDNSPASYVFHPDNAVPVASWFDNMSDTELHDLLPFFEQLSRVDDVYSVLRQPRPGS
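System: truncated SCP-1 phosphatase (76-261aa); medium: Tris acetate buffer pH 5.5 with MgCl2 and Tween-20; incubation: 45 min room-temperature reaction, 5 min colour, 30 min stabiliser; compound: single 20 µM dose, 1% DMSO; reagent: Phosphorylated 17-residue peptide substrate; read-out: % inhibition at 20 µM; technique: colorimetric free-phosphate detection, absorbance 630 nm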
LMPTP inh = blocks human LMPTP phosphatase; AID 651560; recombinant LMPTP-A, OMFP fluorogenic substrate, fluorescence intensity; inhibition, % at 20 µM; P24666; hit rate 0.22% among 360,000;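 active = compounds that cut the enzyme signal by at least half of the control window in the single-dose screen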;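 also: plate controls were DMSO wells with enzyme plus substrate for no effect and substrate without enzyme for full effect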
Target sequence (P24666 whole entry, looked up): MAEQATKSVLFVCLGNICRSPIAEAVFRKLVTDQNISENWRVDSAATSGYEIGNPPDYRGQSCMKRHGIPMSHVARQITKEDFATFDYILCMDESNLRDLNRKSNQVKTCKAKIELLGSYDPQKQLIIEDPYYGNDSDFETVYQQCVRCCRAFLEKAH
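Assay system: LMPTP-A phosphatase enzyme | Input: 0.625 nM enzyme | Also added: Fluorogenic phosphatase substrate OMFP at 400 µM final | Compound dosing: One test concentration per compound, 20 µM, with 3% DMSO overall | Schedule: 50 min enzyme reaction at room temperature, protected from light | Signal: Fluorescence intensity | Benchmarks: no-enzyme and uninhibited controls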
STEP block = STEP (human) phosphatase inhibition | recombinant STEP, OMFP fluorogenic substrate, fluorescence | hit rate 0.25% among 360,000 | inhibition, % at 20 µM | P54829;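 active = inhibition at 20 µM, scaled per plate between control wells, above about 37%, limit read from the data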;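 also: 0% = DMSO with enzyme and substrate and 100% = substrate only without enzyme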
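System: isolated STEP enzyme; schedule: 20 min enzyme reaction at room temperature, protected from light; medium: Bis-Tris buffer pH 6.0, 2.5 mM DTT, 0.005% Tween 20; signal: fluorescence, 480/540 nm; dosing: single compound dose of 20 µM, 1% DMSO final; also added: OMFP substrate, 25 µM final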
DNMT1 block = DNMT1 (human) enzyme inhibition; hit rate 0.83% among 360,000; P26358; DNMT1 molecular beacon, Hinp1I cleavage, fluorescence; inhibition (reported as % activation of signal), % at 10 µM; in the data active = inhibition above about 50%
Scp-1 conf = Scp-1 (human) inhibition, single-dose confirmed | shares compounds with Scp1 inh | recombinant SCP-1 catalytic domain, phosphate release, malachite green absorbance | inhibition, % at 20 µM | hit rate 61% among 2,500 | AID 540281;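 also: plate controls were DMSO with enzyme for no effect and buffer wells lacking enzyme for full effect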
Scp-1 MG ctr = interferes with malachite green readout, flagging false Scp-1 hits | shares compounds with Scp1 inh | Colorimetric interference counterscreen, malachite green absorbance 630 nm | apparent inhibition (interference), % at 20 µM | 2,500 tested, under 10 active;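 also: compounds added after enzyme reaction finished so only phosphate colour detection is probed; plate controls were DMSO wells with completed Scp-1 reaction for no effect and substrate wells lacking enzyme for full effect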
Scp1 DSF = validation of human Scp-1 inhibitors by thermal shift binding; Recombinant SCP1, Sypro Orange thermal shift Tm; hit rate 25% among 1,500; thermal shift relative to vanadate control, % at 40 µM; AID 540329; shares compounds with Scp1 inh;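 active = substances whose mean melting-temperature shift, as a percentage of the reference inhibitor's shift, reaches about 5.3%, limit read from the data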;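 also: 0% = Tm of DMSO wells and 100% = Tm with sodium orthovanadate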
DNMT1 inh conf = DNMT1 inhibition confirmation, single concentration; shares compounds with DNMT1 block; DNMT1 molecular beacon HinP1I cleavage, fluorescence; inhibition, % at 10 µM; hit rate 8% among 2,300; AID 602385;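 active = average inhibition of at least 30% in the single-concentration confirmation test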
DNMT1 interf = beacon fluorescence artifact counter-screen | hit rate 1% among 2,300 | AID 602387 | activation (fluorescence interference), % at 10 µM | shares compounds with DNMT1 block | DNMT1 molecular beacon spectral interference counterscreen, fluorescence 485/520;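 active = activation of at least 30% at 10 µM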;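 also: DNMT1 catalytic domain with a HinP1I cleavage step and a FAM/dabcyl DNA beacon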
The depositor's hits bear a star; / = not tested or not shown; ! = a repeat was not active.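 The calls were made as follows, unless noted: active = inhibition of at least 30% at 20 µM; inactive = the rest.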

SMILES	Rpn11 inh	SUMO1-SIM PPI	Scp1 inh	LMPTP inh	STEP block	DNMT1 block	Scp-1 conf	Scp-1 MG ctr	Scp1 DSF	others
Cc1ccc(C(=O)N/N=C\c2ccc(-c3ccc(Cl)cc3)o2)cn1	15	-20	-16	1	7	0	/	/	/
Cc1cc(C=O)c(C)n1-c1cc(C(=O)O)cc(C(=O)O)c1	-5	3	55*	0	12	89*	52*	-18	-16	DNMT1 inh conf=13;DNMT1 interf=24
Cc1ccc(C)c(N2C(=N)S/C(=C\c3ccc(-c4ccccc4C(=O)O)o3)C2=O)c1	37	34	27	5	7	35	/	/	/
CCN(CC)S(=O)(=O)c1ccc(/C=C/C(=O)OCC(=O)NCc2ccco2)cc1	-17	-17	71*	10	7	64*	79*	2	4	DNMT1 inh conf=4;DNMT1 interf=6
O=C1NC(=O)/C(=C/c2ccc(-c3cc(C(=O)O)ccc3Cl)o2)S1	20	12	29	-6	22	30	/	/	/
O=C(CSc1nccc(=O)[nH]1)NCc1ccco1	-5	27	93*	1	10	77*	69*	-3	3	DNMT1 inh conf=3;DNMT1 interf=0
Cc1ccc(NC(=O)c2ncn(CCCNCC3CCCO3)n2)cc1C (stereo unspecified)	2	-1	0	-2	-2	0	/	/	/
CCCC[C@@H]1CCCO[C@@](C(=O)NCc2ccccn2)(C(F)(F)F)C1	0	2	-6	0	-1	0	/	/	/
COc1ccc(NC(=O)/C(C#N)=C\c2ccc(Br)o2)cc1	-10	22	94*	38	17	79*	58*	-17	3	DNMT1 inh conf=3;DNMT1 interf=1
COCCN1C(=O)C(=O)/C(=C(/O)c2cccc(OC)c2)C1c1ccco1 (stereo unspecified)	-11	1	57*	-1	3	75*	56*	-3	3	DNMT1 inh conf=7;DNMT1 interf=4
O=C(NC1CCCCC1)C(c1ccc(F)cc1)N(Cc1ccccc1)C(=O)CN1C(=O)c2ccccc2S1(=O)=O (stereo unspecified)	-4	-1	7	2	-1	35	/	/	/
CSc1nc(SCCO)c2sc3nc(-c4ccco4)c4c(c3c2n1)CC(C)(C)OC4	/	60*	79*	45	8	98*	43*	-10	7.4*	DNMT1 inh conf=8;DNMT1 interf=1
Clc1ccc(-c2ccc(-c3nn4c(-c5ccco5)nnc4s3)o2)cc1	18	30	77*	26	5	78*	50*	-11	-1	DNMT1 inh conf=2;DNMT1 interf=-1
O=C(CSc1nnc(Nc2ccccc2F)s1)NC(=O)CN1CCCC1=O	-8	8	63*	12	38	45	57*	-8	-10
Cc1nnc(SCC(=O)NC(=O)NCc2ccco2)n1Cc1ccccc1	-25	5	87*	18	-1	66*	63*	-12	-5	DNMT1 inh conf=3;DNMT1 interf=4
O=C(Cn1c(=O)n(Cc2ccco2)c(=O)c2c3c(sc21)CCCCC3)c1ccccc1	-6	7	56*	7	6	72*	3	-16	/	DNMT1 inh conf=2;DNMT1 interf=2
O=C(CNC(=O)c1ccco1)NCC(=O)OCc1ccccc1Cl	-1	5	-8	0	-4	2	/	/	/
Cc1cc(=O)oc2cc(NC(=S)NNC(=O)c3c(Cl)cnn3C)ccc12	6	17	70*	3	13	-7	67*	-7	-1
CCOc1cc(/C=N/Nc2ccccc2Cl)ccc1OCC(=O)O	-38	24	54*	1	14	58*	16	-12	/	DNMT1 inh conf=4;DNMT1 interf=5
O=C(Nc1cccc(NC(=O)c2ccc(Br)o2)n1)c1ccc(Br)o1	31	34	6	3	2	15	/	/	/
O=C(O)CN1C(=O)/C(=C2\SC(=S)N(C(Cc3ccccc3)C(=O)O)C2=O)c2ccccc21 (stereo unspecified)	-4	2	4	3	37	-1	/	/	/
Cc1ccc(-c2nn(-c3cccc(F)c3)cc2CN2CCN(c3ccccn3)CC2)o1	3	3	2	2	4	0	/	/	/
O=C(N/N=C/c1cccn1-c1cccc(C(=O)O)c1)Nc1ccccc1	-3	4	64*	1	-1	85*	50*	-14	7.0*	DNMT1 inh conf=2;DNMT1 interf=14
CN(CC(=O)NC(=O)NCc1ccco1)Cc1nc2ccccc2c(=O)[nH]1	-15	3	86*	0	0	70*	73*	-7	-4	DNMT1 inh conf=4;DNMT1 interf=2
COc1ccccc1-c1nnc(SCC(=O)N2CCC(C)CC2)o1	-2	-1	-14	-1	-1	-1	/	/	/
SMILES	Rpn11 inh	SUMO1-SIM PPI	Scp1 inh	LMPTP inh	STEP block	DNMT1 block	Scp-1 conf	Scp-1 MG ctr	Scp1 DSF	others
COc1cccc2cc(C(=O)N3CC(C)OC(C)C3)c(=O)oc12 (stereo unspecified)	4	-6	-5	-1	-2	1	/	/	/
O=C(NC(=S)Nc1cc([N+](=O)[O-])ccc1O)c1cccnc1	0	-8	33	4	5	-4	/	/	/
NC(=O)c1c(NC(=O)CSc2nnc(-c3ccco3)n2-c2ccccc2)sc2c1CCC2	4	16	76*	21	5	86*	75*	-4	1	DNMT1 inh conf=3;DNMT1 interf=3
N#C/C(=C/c1ccc(N2CCCC2)c([N+](=O)[O-])c1)c1nc2ccccc2[nH]1	4	-6	4	5	3	30	/	/	/
Cc1cc(C)n(CCCNC(=O)C2CC(=O)N(Cc3ccccc3)C2)n1 (stereo unspecified)	-1	-2	-3	-4	-2	-5	-3	-4	/
C=C(C)C(=O)Nc1cccc(C2=NOC3(C2)C[C@H](C(N)=O)N(C(=O)c2ccccc2)C3)c1 (stereo partly specified)	-4	36	88*	1	0	91*	65*	1	4	DNMT1 inh conf=14;DNMT1 interf=1
O=C(/C=C/c1cccc([N+](=O)[O-])c1)OCC(=O)N1CCCCC1	-1	-25	/	-1	0	-3	/	/	/
O=c1[nH]n2c(=O)c3c([nH]c2c1N=Nc1cccc(Cl)c1)CCC3	-31	8	78*	46	14	94*	59*	-16	27*	DNMT1 inh conf=5;DNMT1 interf=-1
CN(C)c1ccc(NC(=S)NC23CC4CC(CC(C4)C2)C3)cc1	6	5	5	8	5	-1	/	/	/

Compound activity from PubChem BioAssay.
